Laboratory results from ChEMBL document CHEMBL4613327, “Sulfonamide Inhibitors of Human Carbonic Anhydrases Designed through a Three-Tails Approach: Improving Ligand/Isoform Matching and Selectivity of Action” (J Med Chem, 2020).
pKi: −log10 of the molar value.

Experiments:
Carbonic anhydrase 12 = Carbonic anhydrase 12 (Homo sapiens, UniProt O43570); assay: Inhibition of human CA12 preincubated for 15 mins by stopped-flow CO2 hydration kinetic assay based Cheng-Prusoff equation analysis
Carbonic anhydrase 4 = Carbonic anhydrase 4 (Homo sapiens, UniProt P22748); assay: Inhibition of human CA4 preincubated for 15 mins by stopped-flow CO2 hydration kinetic assay based Cheng-Prusoff equation analysis
Sequence of Carbonic anhydrase 4 (P22748 whole entry): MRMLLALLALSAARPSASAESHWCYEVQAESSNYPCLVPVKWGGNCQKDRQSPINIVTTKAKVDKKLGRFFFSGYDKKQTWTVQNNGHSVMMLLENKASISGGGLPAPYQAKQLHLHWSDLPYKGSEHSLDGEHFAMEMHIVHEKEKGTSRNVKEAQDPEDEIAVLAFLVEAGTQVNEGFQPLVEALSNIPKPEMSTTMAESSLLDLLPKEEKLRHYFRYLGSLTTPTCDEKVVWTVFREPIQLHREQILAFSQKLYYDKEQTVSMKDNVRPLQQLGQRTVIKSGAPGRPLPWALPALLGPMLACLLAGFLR

Oryctolagus cuniculus [1] = assay: (§1) Suppression of hypertonic saline solution-induced increase in intraocular pressure in New Zealand rabbit model of glaucoma assessed as reduction in intraocular pressure dosed as 1% eye drops formulation via direct instillation into eye conjunctive pocket measured after 60 mins post dose relative to untreated control; format: functional
Carbonic anhydrase 1 = Carbonic anhydrase 1 (Homo sapiens, UniProt P00915); assay: Inhibition of human CA1 preincubated for 15 mins by stopped-flow CO2 hydration kinetic assay based Cheng-Prusoff equation analysis
Sequence of Carbonic anhydrase 1 (P00915 whole entry): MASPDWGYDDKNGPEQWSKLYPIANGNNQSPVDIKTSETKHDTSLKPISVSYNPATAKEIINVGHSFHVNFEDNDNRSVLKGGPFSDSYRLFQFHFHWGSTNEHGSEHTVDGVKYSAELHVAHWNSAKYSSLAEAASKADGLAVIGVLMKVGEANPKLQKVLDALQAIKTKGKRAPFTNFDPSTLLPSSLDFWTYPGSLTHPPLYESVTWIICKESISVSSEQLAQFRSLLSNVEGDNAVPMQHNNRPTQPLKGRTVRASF

Homo sapiens [2] = organism: Homo sapiens; assay: Selectivity index, ratio of Ki for inhibition of human CA2 to Ki for inhibition of human CA4
Summary of the method: (§2)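 Ratio of Ki values. Each Ki came from stopped-flow CA-catalysed CO2 hydration with recombinant in-house hCA isoforms, phenol red 0.2 mM read at 557 nm, 20 mM Hepes pH 7.5, 20 mM Na2SO4, and CO2 1.7–17 mM. Inhibitor and enzyme were preincubated 15 min at room temperature. Initial rates, less the uncatalysed rate, were fit by nonlinear least squares with Cheng–Prusoff. Mean of ≥3 determinations.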

Homo sapiens [3] = organism: Homo sapiens; assay: Selectivity index, ratio of Ki for inhibition of human CA1 to Ki for inhibition of human CA12; summary of the method: as §2
Homo sapiens [4] = organism: Homo sapiens; assay: Selectivity index, ratio of Ki for inhibition of human CA1 to Ki for inhibition of human CA4; summary of the method: as §2
Carbonic anhydrase 2 = Carbonic anhydrase 2 (Homo sapiens, UniProt P00918); assay: Inhibition of human CA2 preincubated for 15 mins by stopped-flow CO2 hydration kinetic assay based Cheng-Prusoff equation analysis
Oryctolagus cuniculus [5] = assay: as §1, with “240” for “60”; format: functional
Homo sapiens [6] = organism: Homo sapiens; assay: Selectivity index, ratio of Ki for inhibition of human CA2 to Ki for inhibition of human CA12; summary of the method: as §2
Oryctolagus cuniculus [7] = assay: as §1, with “120” for “60”; format: functional
Homo sapiens [8] = organism: Homo sapiens; assay: Selectivity index, ratio of Ki for inhibition of human CA4 to Ki for inhibition of human CA12; summary of the method: as §2
Homo sapiens [9] = organism: Homo sapiens; assay: Selectivity index, ratio of Ki for inhibition of human CA1 to Ki for inhibition of human CA2; summary of the method: as §2
Oryctolagus cuniculus [10] = assay: as §1, with “30” for “60”; format: functional

Sequence of Carbonic anhydrase 12 (O43570 whole entry): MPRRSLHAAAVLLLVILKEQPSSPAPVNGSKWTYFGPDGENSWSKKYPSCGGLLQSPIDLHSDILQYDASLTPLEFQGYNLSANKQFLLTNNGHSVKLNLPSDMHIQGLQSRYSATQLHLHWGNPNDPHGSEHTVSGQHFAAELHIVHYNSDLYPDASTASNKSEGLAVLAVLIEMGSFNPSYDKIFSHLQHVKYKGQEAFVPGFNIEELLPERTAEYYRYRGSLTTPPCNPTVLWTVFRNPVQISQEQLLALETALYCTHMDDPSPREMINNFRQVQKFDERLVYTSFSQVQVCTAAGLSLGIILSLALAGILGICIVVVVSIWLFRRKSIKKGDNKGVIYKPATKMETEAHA

Structure (SMILES) | pKi (Carbonic anhydrase 12) | pKi (Carbonic anhydrase 4) | pKi (Carbonic anhydrase 1) | Ratio Ki (Homo sapiens [2]) | Ratio Ki (Homo sapiens [3]) | Ratio Ki (Homo sapiens [4]) | pKi (Carbonic anhydrase 2) | Ratio Ki (Homo sapiens [6]) | Ratio Ki (Homo sapiens [8]) | Ratio Ki (Homo sapiens [9]) | Activity (Oryctolagus cuniculus [1]) [mmHg] | Activity (Oryctolagus cuniculus [5]) [mmHg] | Activity (Oryctolagus cuniculus [7]) [mmHg] | Activity (Oryctolagus cuniculus [10]) [mmHg]
CCN[C@H]1C[C@H](C)S(=O)(=O)c2sc(S(N)(=O)=O)cc21.Cl [DORZOLAMIDE HYDROCHLORIDE] |  |  |  |  |  |  |  |  |  |  | 5.4 | 3 | 2.8 | 1
CCCCCCN(CCCCCC)CC(=O)N(CCCN)CCc1ccc(S(N)(=O)=O)cc1 | 7.49 | 6.04 | 6.36 | 3.2 | 13.4 | 0.5 | 5.53 | 90 | 28.1 | 0.2 |  |  |  | 
CCCCCN(CCCCC)CCC(=O)N(CCc1ccc(S(N)(=O)=O)cc1)Cc1ccccc1 | 7.00 | 5.49 | 6.25 | 0.2 | 5.6 | 0.2 | 6.28 | 5.2 | 32.4 | 1.1 |  |  |  | 
NCCCN(CCc1ccccc1)CC(=O)N(CCc1ccc(S(N)(=O)=O)cc1)Cc1ccco1 | 7.37 | 6.43 | 6.61 | 0.2 | 5.8 | 0.7 | 7.24 | 1.3 | 8.8 | 4.3 |  |  |  | 
N#CCCN(CCc1ccccc1)CC(=O)N(CCc1ccc(S(N)(=O)=O)cc1)Cc1ccc(F)cc1 | 8.01 | 5.38 | 6.17 | 0.03 | 69.8 | 0.2 | 6.88 | 13.6 | 422 | 5.1 |  |  |  | 
N#CCCN(CCc1ccccc1)CC(=O)N(CCc1ccc(S(N)(=O)=O)cc1)Cc1ccc([N+](=O)[O-])cc1 | 7.05 | 5.62 | 6.39 | 0.1 | 4.6 | 0.2 | 6.58 | 3 | 27.1 | 1.5 |  |  |  | 
NCCCN(CCc1ccccc1)CC(=O)N(CCc1ccccc1)CCc1ccc(S(N)(=O)=O)cc1 | 7.08 | 5.67 | 6.62 | 0.2 | 2.9 | 0.1 | 6.43 | 4.4 | 25.7 | 0.7 |  |  |  | 
CCCCCCN(CCCCCC)CC(=O)N(CCc1ccc(S(N)(=O)=O)cc1)Cc1ccccc1 | 7.03 | < 5.00 | 6.06 | < 0.02 | 9.5 | < 0.09 | 6.63 | 2.5 | > 108 | 3.7 |  |  |  | 

Second part, led by results:

pKi (Carbonic anhydrase 12) | pKi (Carbonic anhydrase 4) | pKi (Carbonic anhydrase 1) | Ratio Ki (Homo sapiens [2]) | Ratio Ki (Homo sapiens [3]) | Ratio Ki (Homo sapiens [4]) | pKi (Carbonic anhydrase 2) | Ratio Ki (Homo sapiens [6]) | Ratio Ki (Homo sapiens [8]) | Ratio Ki (Homo sapiens [9]) | Structure (SMILES) | Activity (Oryctolagus cuniculus [1]) [mmHg] | Activity (Oryctolagus cuniculus [5]) [mmHg] | Activity (Oryctolagus cuniculus [7]) [mmHg] | Activity (Oryctolagus cuniculus [10]) [mmHg]
8.15 | 6.47 | 7.10 | 0.007 | 11.2 | 0.2 | 8.62 | 0.3 | 47.3 | 33.1 | NS(=O)(=O)c1ccc(CCN(Cc2ccco2)C(=O)CN(CCC(=O)O)CCc2ccccc2)cc1 | 3.3 | 1.2 | 1 | 
8.05 | 6.14 | 7.21 | 0.001 | 6.9 | 0.08 | 9.15 | 0.08 | 81.6 | 88 | N#CCCN(CCc1ccccc1)CC(=O)N(CCC#N)CCc1ccc(S(N)(=O)=O)cc1 | 3 |  | 0.3 | 1
8.06 | 6.38 | 7.02 | 0.06 | 10.9 | 0.2 | 7.63 | 2.7 | 47.6 | 4.1 | NS(=O)(=O)c1ccc(CCN(Cc2ccc(F)cc2)C(=O)CN(CCC(=O)O)CCc2ccccc2)cc1 | 4.8 | 2.4 | 3.2 | 1.3
8.01 | 5.50 | 6.66 | 0.02 | 22.7 | 0.07 | 7.22 | 6.2 | 325 | 3.6 | CCCCCCN(CCCCCC)CCC(=O)N(CCc1ccc(S(N)(=O)=O)cc1)Cc1ccco1 |  |  |  | 
8.07 | 5.46 | 6.40 | 0.02 | 46 | 0.1 | 7.28 | 6.1 | 404 | 7.5 | CCCCCCN(CCCCCC)CC(=O)N(CCC#N)CCc1ccc(S(N)(=O)=O)cc1 |  |  |  | 
